In data set [1] the test system is Rattus norvegicus. As to the kind of experiment: Hypolipidemic activity in Wistar rat assessed as reduction in plasma triglyceride level at 489 umol/kg/day administered through diet for 10 days. The class given is functional. The settings on record: 240 h.
The test system of data set [2] is Rattus norvegicus. As to the kind of experiment: Hypolipidemic activity in Wistar rat assessed as reduction in plasma cholesterol level at 489 umol/kg/day administered through diet for 10 days. The class given is functional. The settings on record: 240 h. The essentials: (§1)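 Young male Wistar rats, 170-190 g initial weight, groups of six, given compound mixed thoroughly into Purina Lab Chow ad libitum for 4 or 10 days as stated. Daily dose calculated from food consumption and body weight. Bled by cardiac puncture at end of treatment; plasma cholesterol measured by automated procedure. Expressed as percent reduction versus simultaneous untreated control group; Student's t test.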

Data set [3] has as its system Rattus norvegicus. The data set is described as follows: Increase in cholesterol level in Wistar rat liver at 489 umol/kg/day administered through diet for 10 days. The data set is classed as ADME, organism-based. The conditions noted are these: in vivo, po, 240 h.
In data set [4] the test system is Rattus norvegicus. The data set is described as follows: Increase in liver weight in Wistar rat at 489 umol/kg/day administered through diet for 10 days. The class given is ADME, organism-based. The settings on record: in vivo, po, 240 h.
Data set [5] relates to Rattus norvegicus. The data set is described as follows: Hypolipidemic activity in Wistar rat assessed as reduction in plasma triglyceride level at 470 umol/kg/day administered through diet for 4 days. The class given is functional. The settings on record: 96 h.
The subject of data set [6] is Rattus norvegicus. As to the kind of experiment: Hypolipidemic activity in Wistar rat assessed as reduction in plasma triglyceride level at 428 umol/kg/day administered through diet for 10 days. The settings on record: 240 h. The class given is functional.
The subject of data set [7] is Rattus norvegicus. The data set is described as follows: Hypolipidemic activity in Wistar rat assessed as reduction in plasma cholesterol level at 470 umol/kg/day administered through diet for 4 days. The data set is classed as functional. The conditions noted are these: 96 h. The procedure, abridged:
as §1

The test system of data set [8] is Rattus norvegicus. As to the kind of experiment: Hypolipidemic activity in Wistar rat assessed as reduction in plasma cholesterol level at 428 umol/kg/day administered through diet for 10 days. The class given is functional. The conditions noted are these: 240 h. The essentials:
as §1

The subject of data set [9] is Rattus norvegicus. As to the kind of experiment: Increase in cholesterol level in Wistar rat liver at 470 umol/kg/day administered through diet for 4 days. The class given is ADME, organism-based. The settings on record: in vivo, po, 96 h.
Data set [10] has as its system Rattus norvegicus. The data set is described as follows: Increase in liver weight in Wistar rat at 470 umol/kg/day administered through diet for 4 days. The data set is classed as ADME, organism-based. The settings on record: in vivo, po, 96 h.
Data set [11] has as its system Rattus norvegicus. As to the kind of experiment: Hypolipidemic activity in Wistar rat assessed as reduction in plasma triglyceride level at 444 umol/kg/day administered through diet for 10 days. The class given is functional. The conditions noted are these: 240 h.
For data set [12], the system named is Rattus norvegicus. The data set is described as follows: Hypolipidemic activity in Wistar rat assessed as reduction in plasma cholesterol level at 444 umol/kg/day administered through diet for 10 days. The conditions noted are these: 240 h. The data set is classed as functional. The essentials:
as §1

Data set [13] relates to Rattus norvegicus. As to the kind of experiment: Increase in cholesterol level in Wistar rat liver at 444 umol/kg/day administered through diet for 10 days. The conditions noted are these: in vivo, po, 240 h. The data set is classed as ADME, organism-based.
In data set [14] the test system is Rattus norvegicus. The data set is described as follows: Increase in liver weight in Wistar rat at 444 umol/kg/day administered through diet for 10 days. The data set is classed as ADME, organism-based. The conditions noted are these: in vivo, po, 240 h.
The test system of data set [15] is Rattus norvegicus. As to the kind of experiment: Hypolipidemic activity in Wistar rat assessed as reduction in plasma triglyceride level at 179 umol/kg/day administered through diet for 10 days. The conditions noted are these: 240 h. The data set is classed as functional. The procedure, abridged: (§2)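 Young male Wistar rats (initial weight 170-190 g), groups of six, fed compound mixed into Purina Lab Chow ad libitum for 4 or 10 days; daily dose calculated from food consumption and body weight. Bled by cardiac puncture; plasma cholesterol and triglycerides by automated procedures; percent reduction versus simultaneous untreated controls, Student's t test.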

Data set [16] relates to Rattus norvegicus. As to the kind of experiment: Hypolipidemic activity in Wistar rat assessed as reduction in plasma triglyceride level at 1498 umol/kg/day administered through diet for 10 days. The class given is functional. The settings on record: 240 h. The essentials:
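Young male Wistar rats, 170-190 g initial weight, six per group, fed drug mixed thoroughly into Purina Lab Chow ad libitum for the stated days; daily dose calculated from food consumption and body weight. Bled by cardiac puncture at end; plasma cholesterol and triglycerides by automated procedures, expressed as percent reduction versus simultaneous untreated controls; Student's t test.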

Data set [17] has as its system Rattus norvegicus. The data set is described as follows: Hypolipidemic activity in Wistar rat assessed as reduction in plasma triglyceride level at 558 umol/kg/day administered through diet for 10 days. The class given is functional. The conditions noted are these: 240 h. The essentials: as §2
Data set [18] relates to Rattus norvegicus. As to the kind of experiment: Hypolipidemic activity in Wistar rat assessed as reduction in plasma cholesterol level at 179 umol/kg/day administered through diet for 10 days. The class given is functional. The settings on record: 240 h. The procedure, abridged: (§3)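 Young male Wistar rats, 170-190 g at start, in groups of six, given compound mixed into Purina Lab Chow ad libitum for 4 or 10 days as stated. Daily dose was calculated from food consumption and body weight. Plasma was taken by cardiac puncture at the end and cholesterol measured by automated procedure. Results are % reduction versus a concurrent untreated control group, with Student's t test.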

In data set [19] the test system is Rattus norvegicus. The data set is described as follows: Hypolipidemic activity in Wistar rat assessed as reduction in plasma cholesterol level at 1498 umol/kg/day administered through diet for 10 days. The class given is functional. The conditions noted are these: 240 h. The procedure, abridged: as §3
Data set [20] has as its system Rattus norvegicus. The data set is described as follows: Hypolipidemic activity in Wistar rat assessed as reduction in plasma cholesterol level at 558 umol/kg/day administered through diet for 10 days. The data set is classed as functional. The conditions noted are these: 240 h. The procedure, abridged:
as §2

In data set [21] the test system is Rattus norvegicus. As to the kind of experiment: Increase in cholesterol level in Wistar rat liver at 1498 umol/kg/day administered through diet for 10 days. The class given is ADME, organism-based. The conditions noted are these: in vivo, po, 240 h.
Data set [22] relates to Rattus norvegicus. As to the kind of experiment: Increase in cholesterol level in Wistar rat liver at 558 umol/kg/day administered through diet for 10 days. The class given is ADME, organism-based. The settings on record: in vivo, po, 240 h. The procedure, abridged: (§4)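 Male Wistar rats (170-190 g), six per group, given compound by admixture to lab chow ad libitum for 4 or 10 days, dose derived from food intake. Liver cholesterol determined by automated procedure, expressed as mg/g wet tissue, compared with an untreated control group by Student's t test.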

In data set [23] the test system is Rattus norvegicus. As to the kind of experiment: Increase in cholesterol level in Wistar rat liver at 179 umol/kg/day administered through diet for 10 days. The data set is classed as ADME, organism-based. The conditions noted are these: in vivo, po, 240 h. The essentials: as §4
In data set [24] the test system is Rattus norvegicus. The data set is described as follows: Increase in liver weight in Wistar rat at 1498 umol/kg/day administered through diet for 10 days. The data set is classed as ADME, organism-based. The settings on record: in vivo, po, 240 h.
For data set [25], the system named is Rattus norvegicus. As to the kind of experiment: Increase in liver weight in Wistar rat at 558 umol/kg/day administered through diet for 10 days. The class given is ADME, organism-based. The conditions noted are these: in vivo, po, 240 h. The essentials: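 Male Wistar rats (170-190 g initial), groups of six, dosed via diet ad libitum for 4 or 10 days, daily dose from food consumption. Liver wet weight measured, expressed as g/100 g final body weight, compared with untreated controls run simultaneously.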

Data set [26] has as its system Rattus norvegicus. The data set is described as follows: Hypolipidemic activity in Wistar rat assessed as reduction in plasma triglyceride level at 538 umol/kg/day administered through diet for 10 days. The class given is functional. The settings on record: 240 h.
Data set [27] has as its system Rattus norvegicus. The data set is described as follows: Hypolipidemic activity in Wistar rat assessed as reduction in plasma cholesterol level at 538 umol/kg/day administered through diet for 10 days. The settings on record: 240 h. The class given is functional. The procedure, abridged: as §1
For data set [28], the system named is Rattus norvegicus. As to the kind of experiment: Increase in cholesterol level in Wistar rat liver at 538 umol/kg/day administered through diet for 10 days. The conditions noted are these: in vivo, po, 240 h. The class given is ADME, organism-based.
Data set [29] has as its system Rattus norvegicus. As to the kind of experiment: Increase in liver weight in Wistar rat at 538 umol/kg/day administered through diet for 10 days. The class given is ADME, organism-based. The settings on record: in vivo, po, 240 h.
For data set [30], the system named is Rattus norvegicus. The data set is described as follows: Hypolipidemic activity in Wistar rat assessed as reduction in plasma cholesterol level at 496 umol/kg/day administered through diet for 4 days. The data set is classed as functional. The settings on record: 96 h. The procedure, abridged:
as §1

Data set [31] has as its system Rattus norvegicus. As to the kind of experiment: Hypolipidemic activity in Wistar rat assessed as reduction in plasma triglyceride level at 496 umol/kg/day administered through diet for 4 days. The class given is functional. The settings on record: 96 h.
Data set [32] has as its system Rattus norvegicus. The data set is described as follows: Hypolipidemic activity in Wistar rat assessed as reduction in plasma triglyceride level at 460 umol/kg/day administered through diet for 10 days. The data set is classed as functional. The settings on record: 240 h.
For data set [33], the system named is Rattus norvegicus. The data set is described as follows: Hypolipidemic activity in Wistar rat assessed as reduction in plasma cholesterol level at 460 umol/kg/day administered through diet for 10 days. The class given is functional. The conditions noted are these: 240 h. The essentials:
as §1

In data set [34] the test system is Rattus norvegicus. As to the kind of experiment: Increase in cholesterol level in Wistar rat liver at 496 umol/kg/day administered through diet for 4 days. The data set is classed as ADME, organism-based. The conditions noted are these: in vivo, po, 96 h.
Data set [35] deals with Rattus norvegicus. The data set is described as follows: Increase in cholesterol level in Wistar rat liver at 460 umol/kg/day administered through diet for 10 days. The data set is classed as ADME, organism-based. The conditions noted are these: in vivo, po, 240 h.
Data set [36] concerns Rattus norvegicus. The data set is described as follows: Increase in liver weight in Wistar rat at 496 umol/kg/day administered through diet for 4 days. The conditions noted are these: in vivo, po, 96 h. The class given is ADME, organism-based.
For data set [37], the system named is Rattus norvegicus. As to the kind of experiment: Increase in liver weight in Wistar rat at 460 umol/kg/day administered through diet for 10 days. The class given is ADME, organism-based. The conditions noted are these: in vivo, po, 240 h.

In the case of `CCCCCCCCCCOc1ccc(C(=O)OC)cc1`, the inhibition in vivo at 489 µmol/kg turned out to be 94% in [1] and 36% in data set [2]. The Activity in data set [3] amounted to 43%; in data set [4], 19%.

Turning to `CCCCCCCCCCCCOc1ccc(C(=O)O)cc1`, the values for the inhibition in vivo at 470 µmol/kg in data set [5] and in data set [7] were 58% and 33%, respectively. Besides, the figures for the inhibition in vivo at 428 µmol/kg in [6] and in data set [8] were 31% and 16%, respectively. The Activity in data set [9] and in data set [10] was 22% throughout.

For `CCCCCCCCCCCOc1ccc(C(=O)OC)cc1`, the inhibition in vivo at 444 µmol/kg in [11] turned out to be 88%; in data set [12], 45%. The Activity is 41% in data set [13] and 23% in [14].

As to `CCCCCCCCCCCCc1ccc(C(=O)O)cc1`, the inhibition in vivo at 179 µmol/kg amounted to 62% in data set [15] and 34% in data set [18]. Besides, the inhibition in vivo at 1498 µmol/kg in data set [16] came out at 74%; in [19] it was 55%. Moreover, the inhibition in vivo at 558 µmol/kg in data set [17] was 78%; in data set [20], 48%. Besides, the Activity in data set [21] was determined as 323%; in data set [22], 215%; in [23], 79%; in [24], 38%; in data set [25], 29%.

On to `CCCCCCCCc1ccc(C(=O)O)cc1`, for which the inhibition in vivo at 538 µmol/kg in data set [26] is 21%; in [27], 6%. The Activity in [28] and in [29] was 11% each time.

As for `CCCCCCCCCCCCCOc1ccc(C(=O)OC)cc1`, the figures for the inhibition in vivo at 496 µmol/kg in data set [30] and in data set [31] were 27% and 31%, respectively. In addition, the inhibition in vivo at 460 µmol/kg in data set [32] was 70%; in [33], 25%. The Activity worked out at 9% in data set [34], 6% in [35], 20% in data set [36] and 20% in [37].

(Values after ChEMBL document CHEMBL3272012, “5-(Tetradecyloxy)-2-furancarboxylic acid and related hypolipidemic fatty acid-like alkyloxyarylcarboxylic acids” (J Med Chem, 1977).)
